OX1R antag-1: human HCRTR1 antagonism; O43613; CHO/OX1R cells, Fluo-8 calcium fluorescence, orexin A; inhibition, % at 5 µM; AID 434989; 330,000 tested, 0.43% active;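 active = inhibition above its plate's threshold, mean inhibition of all tested compounds on the plate plus 3 SD, cut at about 37% in these data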;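 also: 0% = orexin A challenge wells and 100% = SB-334867-A antagonist wells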
TAAR1 antag: antagonists of human TAAR1; CHO RD-HGA16 TAAR1, Fluo-8 calcium fluorescence, antagonist; inhibition, % at 3 µM; 360,000 tested, 1.5% active; AID 624466;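 active = inhibition above a per-plate cutoff, the mean inhibition of test compounds on that plate plus 3 SD, cut at about 49% in these data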;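 also: 0% = DMSO plus EC80 beta-PEA response and 100% = DMSO alone without agonist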
Target sequence (Q96RJ0 whole entry, looked up): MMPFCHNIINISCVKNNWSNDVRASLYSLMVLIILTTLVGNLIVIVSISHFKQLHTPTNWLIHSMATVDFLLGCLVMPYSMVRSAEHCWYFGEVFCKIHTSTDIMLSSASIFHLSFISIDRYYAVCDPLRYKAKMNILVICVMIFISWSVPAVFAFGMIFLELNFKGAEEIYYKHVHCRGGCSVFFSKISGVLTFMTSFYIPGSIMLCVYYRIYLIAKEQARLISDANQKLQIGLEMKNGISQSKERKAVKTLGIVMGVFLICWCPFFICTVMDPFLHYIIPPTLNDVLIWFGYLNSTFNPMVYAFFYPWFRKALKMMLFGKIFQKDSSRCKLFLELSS
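Test system: CHO RD-HGA16 cells bearing hTAAR1 | Reagent: β-PEA, EC80 | Compound dosing: 3 µM, single point | Schedule: Dye loading 75 min at 37 °C, then 30 min room temperature | Signal: Calcium fluorescence with Fluo-8 | Evaluation: Percent inhibition of PEA-evoked calcium signal, max/basal emission ratio | Control set: DMSO-only wells and EC80 β-PEA-stimulated wells | Repeats: Singlicate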
TAAR1 ag: human TAAR1 agonism; Q96RJ0; AID 624467; 360,000 tested, 0.99% active; activation, % at 3 µM; CHO RD-HGA16 TAAR1, Fluo-8 calcium fluorescence; vehicle wells 0%, saturating PEA agonist 100%;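 active = activation above the mean activation of all test compounds in the run plus 3 SD, cut at about 38% in these data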
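Repeats: no replicates (n 1) | Material: CHO-derived RD-HGA16 cells with stable Gα16 and human TAAR1 | Technique: Kinetic Fluo-8 calcium fluorescence | Schedule: 17-24 h seeding, 75 min 37 °C dye, 30 min RT | Evaluation: % activation from peak over basal fluorescence ratio, DMSO-to-PEA scaled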
CHO parental Ca: signal in parental CHO cells, OX1R antagonist counter-screen | parental CHO-K1, ATP-induced calcium, Fluo-8 fluorescence | inhibition, % at 5.6 µM | 330,000 tested, 0.63% active | AID 463079;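 active = inhibition above that plate's mean sample inhibition plus 3 SD, cut at about 26% in these data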;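 also: 0% = ATP-challenged DMSO wells and 100% = DMSO wells without ATP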
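Assay system: parental CHO cells; Read-out basis: percent inhibition of ATP-evoked calcium rise, normalized to controls; Benchmarks: ATP and no-ATP DMSO wells; Compound dosing: single nominal dose of 5.6 µM per compound; Signal: Fluo-8 calcium dye fluorescence; Also added: ATP as calcium-mobilizing challenge; Repeats: singlicate.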
GPR7 antagonist: blocks human GPR7 receptor signaling; P48145; GPR7-expressing cells, fluorescence antagonist assay; inhibition, % at 4.4 µM; 290,000 tested, 1.1% active; AID 1861; in the data active = inhibition above about 16%, passing the limit was not always enough;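 also: cells stimulated with the agonist NPW; 0% = agonist with vehicle and 100% = vehicle without agonist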
Target sequence (P48145 whole entry, looked up): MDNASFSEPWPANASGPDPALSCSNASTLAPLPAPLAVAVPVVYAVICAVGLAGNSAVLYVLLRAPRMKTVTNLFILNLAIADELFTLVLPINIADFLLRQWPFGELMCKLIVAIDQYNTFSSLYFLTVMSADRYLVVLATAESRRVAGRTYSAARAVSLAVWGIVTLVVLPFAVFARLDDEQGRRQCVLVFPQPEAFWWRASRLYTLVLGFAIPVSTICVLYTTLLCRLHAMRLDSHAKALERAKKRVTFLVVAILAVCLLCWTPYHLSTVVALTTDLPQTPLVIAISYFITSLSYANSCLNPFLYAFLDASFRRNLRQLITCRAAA
OX1R antag-2: antagonists of human orexin 1 receptor (OX1R); inhibition, % at 6.6 µM; 330,000 tested, 1.8% active; AID 485270; O43613; OX1R-expressing cells, FRET antagonist read-out; in the data active = inhibition mostly above about 38%, no sharp cut-off; inactive = mostly below about 40%;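 also: 0% = agonist challenge alone and 100% = reference antagonist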
The depositor's hits bear a star; x = no result given. Sampled rows, rich in hits. Any-hit rate of the full collection: about 4.5%.

SMILES	OX1R antag-1	TAAR1 antag	TAAR1 ag	CHO parental Ca	GPR7 antagonist	OX1R antag-2
Nc1nn(-c2ccccc2)c(N)c1N=Nc1cccc(F)c1	-18	-12	1	-7	1	24
OC(COCc1ccccc1)CN1CCc2ccccc2C1 (stereo unspecified)	-12	-25	25	-9	1	13
COc1ccccc1/C=C/C(=O)NCC(=O)N/N=C/c1ccccc1	-27	-27	38*	-17	9	3
COc1cccc(N2CCN(C(=O)c3ccc(OC)c(S(=O)(=O)NC4CC4)c3)CC2)c1	x	-1	2	x	x	x
COc1cc(N=c2ssnc2Cl)cc(OC)c1OC	-19	22	42*	-8	9	33
COc1ccc(-n2nc3c(N4CCC(C(=O)NCc5ccccc5C)CC4)nnc(C)c3c2C)cc1	-19	x	x	-24	-4	2
COCCN1C(=O)/C(=C/c2ccc(N3CCCC3)cc2)SC1=S	50*	50*	52*	42*	1	13
O=C(OCc1ccccn1)c1ccc(COc2ccc3ccccc3c2)o1	40	19	0	48*	-1	5
O=C(CN1C(=O)c2ccc([N+](=O)[O-])cc2C1=O)Nc1ccccc1N1CCCC1	1	0	2	-1	x	52*
COCCn1c(SCC(=O)Nc2ccc3c(c2)OCCO3)nnc1-c1ccncc1	1	2	2	-8	x	19
O=C(Nc1ccccc1)c1cccc(-c2nnc(-c3ccccc3)o2)c1	-14	20	14	-22	-9	19
O=C(Nc1ccc(Cl)cn1)c1cccc2ccccc12	-1	4	0	-12	25	0
Cc1cc(NC(=O)c2ccc(-c3ccccc3[N+](=O)[O-])o2)no1	-11	2	4	1	x	27*
O=C(Nc1cccc([N+](=O)[O-])c1)c1cnccn1	-7	-5	2	-5	-6	45
O=C(CCS(=O)(=O)c1ccc(F)cc1)N1CCOCC1	-7	-12	2	1	-9	15
CCOC(=O)c1c(NC(=O)CSC(=S)N2CCOCC2)sc(C)c1C	-19	-10	5	-10	-4	4
COc1n[nH]c2nncnc12	1	-3	0	-5	-3	121*
Cc1[nH]c2ccccc2c1CC(=O)Nc1ccc(Nc2cccnc2)c(-c2ccc(Cl)c(Cl)c2)c1	x	10	2	x	x	x
COc1ccccc1N1CCN(Cc2ccco2)CC1	-22	-7	13	-2	-5	12
COc1ccc(S(=O)(=O)NC(=O)C2(C)CCN2C(=O)Cc2ccccc2Cl)cc1 (stereo unspecified)	x	-22	2	x	x	x
COc1ccccc1NC(=O)c1ccccc1-c1nc(-c2ccccc2OC)no1	10	51*	16	-20	-2	55*
O=C(Nc1cccnc1)c1ccc2c(c1)C(=O)N(CC1CCCO1)C2=O (stereo unspecified)	-5	-18	10	-6	-7	73*
CCCn1c(NC(=O)CN2C(=O)NC3(CCCCC3)C2=O)nc2ccccc21	-21	-10	1	-20	x	13
CC(OC(=O)C1=COCCO1)C(=O)NC(C)c1ccc(Cl)cc1Cl (stereo unspecified)	-24	-12	4	-15	x	6
COc1ccccc1N=Nc1nc(-c2ccccc2)c(-c2ccccc2)[nH]1	0	24	-2	26	0	66*
SMILES	OX1R antag-1	TAAR1 antag	TAAR1 ag	CHO parental Ca	GPR7 antagonist	OX1R antag-2
Cc1ccc(Cc2c(-c3ccc(Cl)cc3)nc3c(C)cc(Br)cn23)cc1	x	-4	0	x	x	x
COc1ccc2c(c1)C(C)=CC(C)(C)N2S(=O)(=O)c1ccc(Br)cc1	-12	10	0	-6	29*	4
O=C(CN1CCN(S(=O)(=O)c2ccc(Br)cc2)CC1)Nc1ccc(F)cc1F	-8	7	15	-10	13	3
CC(C)=CCc1cc(-c2oc3cc(O)cc(O)c3c(=O)c2O)ccc1O	10	6	0	17	x	10
COc1ccc(-n2c(C)nc3c(cnn3-c3ccc(Cl)cc3)c2=O)cc1	19	10	3	40*	4	35
COc1cccc(OC)c1C(=O)Nc1cccc2c1CCCC2	-9	-2	1	-3	5	73*
CCc1cc2c(-c3ccccc3)cc(=O)oc2cc1OC(C)C(C)=O (stereo unspecified)	-25	50*	17	-3	14	9
CC(=O)Oc1ccc(C(=O)Nc2ccc(S(=O)(=O)N3CCOCC3)cc2)cc1	-3	2	3	-2	-4	14
O=C(COC(=O)c1cc[n+]([O-])cc1)NCC12CC3CC(CC(C3)C1)C2	-3	-8	7	-11	-15	4
O=[N+]([O-])c1ccc(S(=O)(=O)NCC2CC3CCC2C3)cc1 (stereo unspecified)	-40	19	5	-9	15	-2
CCC(C)(C(=O)NC1CCCC1)N(Cc1ccco1)C(=O)c1ccccn1 (stereo unspecified)	-34	11	4	-9	17	13
O=c1[nH]cnc2ccc([N+](=O)[O-])cc12	0	14	1	5	3	52*
CSc1ncccc1C(=O)Nc1nc2ccc(Oc3ccccc3)cc2s1	-14	34	1	-9	4	47
COc1ccc(CCNC(=O)C(=O)NCC2CCCN2S(=O)(=O)c2ccccc2)cc1OC (stereo unspecified)	-7	49*	17	-15	x	25
CC(C)C(C(=O)Nc1ccncc1)c1ccc(Cl)cc1 (stereo unspecified)	-1	37	54*	1	13	7
CCOc1cc(C(C(=O)NCC2CCCO2)N(C(=O)Cn2nnc3ccccc32)c2ccc(C(C)=O)cc2)ccc1O (stereo unspecified)	-15	-11	0	-5	-14	12
CC(OC(=O)c1ccccc1Nc1ccc(SC(F)F)cc1)C(N)=O (stereo unspecified)	29	31	11	47*	-12	36
O=S(=O)(Nc1cccc(-c2cn3c(n2)SCC3)c1)c1cccs1	1	-1	0	-3	-6	56*
CCc1nc2ccc(C(=O)Nc3cc(-c4ccccc4)ccc3OC)cn2c1N(C)Cc1nccs1	x	54*	6	x	x	x
Cc1cc(NC(=O)c2cc3cccc([N+](=O)[O-])c3[nH]2)ccc1F	6	7	5	5	-1	46*
Cc1cc(C)nc(N2CCCC(C(=O)NNC(=O)c3ccncc3)C2)n1 (stereo unspecified)	3	-13	-1	-11	16	-1
O=S(=O)(c1ccc(N2CCCC2)cc1)C(F)(F)F	-8	24	16	40*	-4	30
